Converted amounts (≈) assume the structure as drawn. The source made the active and inactive calls. No cut-off for these calls is given here.
Key:
[1] = target: DNA topoisomerase 2-alpha (Homo sapiens, UniProt P11388); assay: Inhibition of human topoisomerase-2alpha-mediated relaxation of supercoiled pBR322 DNA after 1 hr by ethidium bromide staining based agarose gel electrophoresis
Summary of the method: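 Supercoiled pBR322 was incubated with compound (0.5–100) and 1 U human topoisomerase IIα in enzyme buffer for 1 h at 37 °C. Reactions were stopped with Tris/EDTA/NaCl loading buffer (pH 8.0) and run on 1% agarose in TAE with 0.1% SDS (4.9 V/cm, 90 min), then stained with ethidium bromide. IC50 is the concentration reducing relaxation activity by 50%.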

Thermus aquaticus = assay: Inhibition of Thermus aquaticus DNA polymerase-mediated amplification of fragment of pBR322 by PCR
Summary of the method: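 PCR amplification of a pBR322 fragment by Taq polymerase with increasing compound (0.25–40) for 25 cycles: 94 °C, 58 °C and 72 °C, 30 s each. Products were run on 2% agarose in 0.5X TBE (4.2 V/cm, 1.5 h) and stained with ethidium bromide. IC50 is the concentration halving activity; MIC is the lowest concentration that suppresses activity.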

Escherichia coli [2] = assay: Binding affinity to Escherichia coli supercoiled pBR322 DNA assessed as DNA intercalation up to 100 uM by agarose gel electrophoresis
Summary of the method: (§1)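 Supercoiled pBR322 mixed with ligand (0–100 µM) in 10 mM Tris, 50 mM KCl with no enzyme, then run on agarose gel. Shift in electrophoretic mobility was read as intercalation/binding.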

[3] = target: Telomerase reverse transcriptase (Homo sapiens) (UniProt O14746); assay: Inhibition of telomerase activity in human HeLa cells using 5'AATCCGTCGAGCAGAGTT3' as substrate after 30 mins by Sybr green1 staining based TRAP-PCR method; type: cell-based
Jurkat [4] = assay: Induction of apoptosis in human Jurkat T cells at 6.4 uM after 24 hrs by annexin V-phycoerythrin/7-AAD staining based flow cytometry (reference value: 5.8 to 6.6%); type: functional
Jurkat [5] = assay: Induction of apoptosis in human Jurkat T cells assessed as PARP cleavage at 3.2 uM after 24 hrs by flow cytometry (reference value: 4.8%); type: functional
Jurkat [6] = assay: Cell cycle arrest in human Jurkat T cells assessed as accumulation at G2/M phase at 3.2 uM after 24 hrs by propidium iodide staining based flow cytometry (reference value: 17.1 to 20.8%); type: functional
Jurkat [7] = assay: Cell cycle arrest in human Jurkat T cells assessed as accumulation at G0/G1 phase at 3.2 uM after 24 hrs by propidium iodide staining based flow cytometry (reference value: 62.7 to 68.6%); type: functional
HL-60 = assay: Growth inhibition of human HL60 cells incubated for 48 hrs by sulforhodamine B assay; type: functional; settings: HL-60, 48 h
MOLT-4 = assay: Growth inhibition of human MOLT4 cells incubated for 48 hrs by sulforhodamine B assay; type: functional; settings: MOLT-4, 48 h
HOP-92 = assay: Growth inhibition of human HOP92 cells incubated for 48 hrs by sulforhodamine B assay; type: functional; settings: HOP-92, 48 h
NCI-H226 = assay: Growth inhibition of human NCI-H226 cells incubated for 48 hrs by sulforhodamine B assay; type: functional; settings: NCI-H226, 48 h
HT-29 = assay: Growth inhibition of human HT-29 cells incubated for 48 hrs by sulforhodamine B assay; type: functional; settings: HT-29, 48 h
U-251 = assay: Growth inhibition of human U251 cells incubated for 48 hrs by sulforhodamine B assay; type: functional; settings: U-251, 48 h
Malme-3M = assay: Growth inhibition of human MALME-3M cells incubated for 48 hrs by sulforhodamine B assay; type: functional
SK-MEL-28 = assay: Growth inhibition of human SK-MEL-28 cells incubated for 48 hrs by sulforhodamine B assay; type: functional; settings: SK-MEL-28, 48 h
SK-MEL-5 = assay: Growth inhibition of human SK-MEL-5 cells incubated for 48 hrs by sulforhodamine B assay; type: functional; settings: SK-MEL-5, 48 h
UACC-257 = assay: Growth inhibition of human UACC257 cells incubated for 48 hrs by sulforhodamine B assay; type: functional; settings: UACC-257, 48 h
UACC-62 = assay: Growth inhibition of human UACC62 cells incubated for 48 hrs by sulforhodamine B assay; type: functional; settings: UACC-62, 48 h
IGROV-1 = assay: Growth inhibition of human IGROV1 cells incubated for 48 hrs by sulforhodamine B assay; type: functional; settings: IGROV-1, 48 h
OVCAR-4 = assay: Growth inhibition of human OVCAR4 cells incubated for 48 hrs by sulforhodamine B assay; type: functional; settings: OVCAR-4, 48 h
OVCAR-8 = assay: Growth inhibition of human OVCAR8 cells incubated for 48 hrs by sulforhodamine B assay; type: functional; settings: OVCAR-8, 48 h
PC-3 = assay: Growth inhibition of human PC3 cells incubated for 48 hrs by sulforhodamine B assay; type: functional; settings: PC-3, 48 h
MCF7 = assay: Growth inhibition of human MCF7 cells incubated for 48 hrs by sulforhodamine B assay; type: functional; settings: MCF7, 48 h
Hs-578T = assay: Growth inhibition of human Hs 578T cells incubated for 48 hrs by sulforhodamine B assay; type: functional
Escherichia coli [8] = assay: Binding affinity to Escherichia coli supercoiled pBR322 DNA up to 100 uM by agarose gel electrophoresis; summary of the method: as §1

Chain of DNA topoisomerase 2-alpha (P11388 whole entry): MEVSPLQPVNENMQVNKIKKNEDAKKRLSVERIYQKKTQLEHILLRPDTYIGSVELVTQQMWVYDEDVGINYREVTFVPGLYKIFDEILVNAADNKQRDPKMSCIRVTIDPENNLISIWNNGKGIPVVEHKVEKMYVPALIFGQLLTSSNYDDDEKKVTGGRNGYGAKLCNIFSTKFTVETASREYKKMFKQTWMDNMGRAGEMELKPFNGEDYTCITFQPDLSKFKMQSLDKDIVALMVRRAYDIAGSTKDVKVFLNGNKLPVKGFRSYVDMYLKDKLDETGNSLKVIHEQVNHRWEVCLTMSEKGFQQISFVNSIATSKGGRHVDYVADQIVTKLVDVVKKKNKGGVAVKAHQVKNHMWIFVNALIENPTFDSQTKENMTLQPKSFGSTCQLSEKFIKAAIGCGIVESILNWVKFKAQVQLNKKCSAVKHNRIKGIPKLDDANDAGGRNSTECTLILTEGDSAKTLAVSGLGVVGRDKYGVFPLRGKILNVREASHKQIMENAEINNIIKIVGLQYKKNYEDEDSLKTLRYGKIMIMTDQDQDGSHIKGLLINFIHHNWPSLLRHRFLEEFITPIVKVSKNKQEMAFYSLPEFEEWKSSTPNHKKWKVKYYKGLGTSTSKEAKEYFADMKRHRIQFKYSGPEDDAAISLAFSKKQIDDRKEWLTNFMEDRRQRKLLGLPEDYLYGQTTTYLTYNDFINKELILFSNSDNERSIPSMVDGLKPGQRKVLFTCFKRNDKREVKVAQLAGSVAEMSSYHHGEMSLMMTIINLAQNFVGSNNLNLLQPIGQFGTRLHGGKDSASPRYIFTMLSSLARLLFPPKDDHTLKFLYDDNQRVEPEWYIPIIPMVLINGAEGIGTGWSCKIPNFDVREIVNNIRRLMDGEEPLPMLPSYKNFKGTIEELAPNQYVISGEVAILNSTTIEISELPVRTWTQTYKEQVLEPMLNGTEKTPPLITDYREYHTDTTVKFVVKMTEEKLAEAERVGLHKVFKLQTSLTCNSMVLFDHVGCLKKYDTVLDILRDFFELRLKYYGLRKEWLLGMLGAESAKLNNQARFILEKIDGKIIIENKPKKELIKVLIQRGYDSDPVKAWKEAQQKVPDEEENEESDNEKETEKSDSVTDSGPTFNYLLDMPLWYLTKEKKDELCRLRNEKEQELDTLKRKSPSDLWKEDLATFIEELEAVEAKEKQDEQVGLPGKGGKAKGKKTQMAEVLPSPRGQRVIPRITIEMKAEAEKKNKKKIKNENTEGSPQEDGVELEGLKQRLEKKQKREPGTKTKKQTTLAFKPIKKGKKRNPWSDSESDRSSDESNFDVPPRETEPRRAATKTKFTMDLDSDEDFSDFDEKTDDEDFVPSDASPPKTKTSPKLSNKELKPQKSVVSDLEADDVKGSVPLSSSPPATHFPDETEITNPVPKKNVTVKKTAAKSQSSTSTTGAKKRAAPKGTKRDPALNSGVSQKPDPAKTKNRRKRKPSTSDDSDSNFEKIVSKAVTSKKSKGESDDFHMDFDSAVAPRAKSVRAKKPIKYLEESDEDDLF
Chain of Telomerase reverse transcriptase (Homo sapiens) (O14746 whole entry): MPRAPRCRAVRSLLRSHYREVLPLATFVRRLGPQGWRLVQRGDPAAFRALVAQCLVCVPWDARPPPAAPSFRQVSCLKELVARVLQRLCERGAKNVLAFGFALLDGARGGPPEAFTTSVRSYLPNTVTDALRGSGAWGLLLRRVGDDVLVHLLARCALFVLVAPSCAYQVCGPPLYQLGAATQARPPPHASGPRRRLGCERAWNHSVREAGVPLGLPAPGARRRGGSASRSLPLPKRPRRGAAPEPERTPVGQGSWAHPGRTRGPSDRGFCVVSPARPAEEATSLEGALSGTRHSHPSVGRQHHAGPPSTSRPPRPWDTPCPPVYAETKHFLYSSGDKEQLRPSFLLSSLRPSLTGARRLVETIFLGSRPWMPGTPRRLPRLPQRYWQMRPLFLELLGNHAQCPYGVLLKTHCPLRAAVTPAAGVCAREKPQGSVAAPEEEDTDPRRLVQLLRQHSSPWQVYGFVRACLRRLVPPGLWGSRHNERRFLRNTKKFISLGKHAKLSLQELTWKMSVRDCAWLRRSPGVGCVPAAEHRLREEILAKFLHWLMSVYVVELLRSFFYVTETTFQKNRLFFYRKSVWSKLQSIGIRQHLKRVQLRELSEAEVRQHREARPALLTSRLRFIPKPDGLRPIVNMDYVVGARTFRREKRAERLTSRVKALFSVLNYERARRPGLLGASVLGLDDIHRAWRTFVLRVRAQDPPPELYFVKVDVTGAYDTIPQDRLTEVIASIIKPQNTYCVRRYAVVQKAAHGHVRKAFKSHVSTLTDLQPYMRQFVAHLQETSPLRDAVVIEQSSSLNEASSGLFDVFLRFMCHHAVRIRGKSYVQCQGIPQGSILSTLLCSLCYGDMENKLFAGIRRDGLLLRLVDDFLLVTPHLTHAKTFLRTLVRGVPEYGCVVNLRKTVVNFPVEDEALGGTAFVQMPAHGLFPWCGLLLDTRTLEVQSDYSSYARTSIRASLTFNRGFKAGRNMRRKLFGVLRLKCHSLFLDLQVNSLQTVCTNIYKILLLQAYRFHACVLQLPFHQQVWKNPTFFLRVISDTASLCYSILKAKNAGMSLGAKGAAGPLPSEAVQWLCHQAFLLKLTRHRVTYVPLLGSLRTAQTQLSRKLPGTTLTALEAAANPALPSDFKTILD

COc1ccccc1CNCCCN1C(=O)c2ccc3c4c(ccc(c24)C1=O)C(=O)N(CCCNCCCN)C3=O
IC50 [1]: 1500 nM | MIC (Thermus aquaticus): 0.25 µM (≈ 0.139 µg/mL) | Activity (Escherichia coli [2]): Active | inhibition [3]: inactive | Activity (Jurkat [4]): 14.5% | Activity (Jurkat [5]): 7.2% | Activity (Jurkat [6]): 27.8% | Activity (Jurkat [7]): 56.1% | GI50 (HL-60): 812 nM | GI50 (MOLT-4): 194 nM | GI50 (HOP-92): 1120 nM | GI50 (NCI-H226): 746 nM | GI50 (HT-29): 160 nM | GI50 (U-251): 108 nM | GI50 (Malme-3M): 393 nM | GI50 (SK-MEL-28): 753 nM | GI50 (SK-MEL-5): 484 nM | GI50 (UACC-257): 625 nM | GI50 (UACC-62): 655 nM | GI50 (IGROV-1): 275 nM | GI50 (OVCAR-4): 873 nM | GI50 (OVCAR-8): 73 nM | GI50 (PC-3): 477 nM | GI50 (MCF7): 129 nM | GI50 (Hs-578T): 1220 nM

COc1ccccc1CNCCCN1C(=O)c2ccc3c4c(ccc(c24)C1=O)C(=O)N(CCCNCCNCCCN)C3=O
GI50 (HL-60): 254 nM | GI50 (MOLT-4): 173 nM | GI50 (HOP-92): 6700 nM | GI50 (NCI-H226): 2990 nM | GI50 (HT-29): 2070 nM | GI50 (U-251): 1170 nM | GI50 (Malme-3M): 1610 nM | GI50 (SK-MEL-28): 3030 nM | GI50 (SK-MEL-5): 1570 nM | GI50 (UACC-257): 2530 nM | GI50 (UACC-62): 1680 nM | GI50 (IGROV-1): 3690 nM | GI50 (OVCAR-4): 466 nM | GI50 (OVCAR-8): 2080 nM | GI50 (PC-3): 5910 nM | GI50 (MCF7): 422 nM | GI50 (Hs-578T): 5510 nM

COc1ccccc1CNCCCN1C(=O)c2ccc3c4c(ccc(c24)C1=O)C(=O)N(CCCCNCCCN)C3=O
IC50 [1]: 7000 nM | MIC (Thermus aquaticus): 0.5 µM (≈ 0.286 µg/mL) | inhibition [3]: inactive | Activity (Escherichia coli [8]): Active | GI50 (HL-60): 1060 nM | GI50 (MOLT-4): 939 nM | GI50 (HOP-92): 2040 nM | GI50 (NCI-H226): 2260 nM | GI50 (HT-29): 998 nM | GI50 (U-251): 787 nM | GI50 (Malme-3M): 984 nM | GI50 (SK-MEL-28): 1630 nM | GI50 (SK-MEL-5): 730 nM | GI50 (UACC-257): 916 nM | GI50 (UACC-62): 1100 nM | GI50 (IGROV-1): 1440 nM | GI50 (OVCAR-4): 713 nM | GI50 (OVCAR-8): 826 nM | GI50 (PC-3): 2300 nM | GI50 (MCF7): 643 nM | GI50 (Hs-578T): 2300 nM

COc1ccccc1CNCCCN1C(=O)c2ccc3c4c(ccc(c24)C1=O)C(=O)N(CCCNCCCCNCCCN)C3=O
IC50 [1]: 2200 nM | MIC (Thermus aquaticus): 0.25 µM (≈ 0.157 µg/mL) | GI50 (HL-60): 438 nM | GI50 (MOLT-4): 584 nM | GI50 (HOP-92): 687 nM | GI50 (NCI-H226): 928 nM | GI50 (HT-29): 309 nM | GI50 (U-251): 328 nM | GI50 (Malme-3M): 241 nM | GI50 (SK-MEL-28): 390 nM | GI50 (SK-MEL-5): 156 nM | GI50 (UACC-257): 176 nM | GI50 (UACC-62): 364 nM | GI50 (IGROV-1): 360 nM | GI50 (OVCAR-4): 160 nM | GI50 (OVCAR-8): 288 nM | GI50 (PC-3): 564 nM | GI50 (MCF7): 200 nM | GI50 (Hs-578T): 1360 nM
